From publication PMC11032538 (Alzheimer's & Dementia, 2024)

Assays:
[1] = test system: p-tau species; assay: ^3H-UCB-J saturation binding in AD P1 fraction pre-blocked with tau PET ligands; set-up: species or system Human; details: 10 μM pre-blocking of frontal cortex AD P1 fraction
How it was run: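 AD frontal cortex pooled P1 fraction was pre-blocked with 10 μM unlabeled tau PET ligand on ice for 1 h. It was then spun at 2800 rpm for 10–15 min at 4°C to remove free ligand and resuspended in binding buffer. Saturation binding used 0–40 nM ³H-UCB-J, 2 h at room temperature, with filtration and scintillation counting. Data are means ± SEM of three to four experiments in duplicate.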

[2] = molecular target: tau (Homo sapiens, UniProt P10636); assay: ^3H-MK6240 vs UCB-J competition binding in P1 fractions; details: up to 10 μM UCB-J; CN and AD P1 fractions; 0.5 nM ^3H-MK6240
tau, sequence (P10636 623-758 limits assumed): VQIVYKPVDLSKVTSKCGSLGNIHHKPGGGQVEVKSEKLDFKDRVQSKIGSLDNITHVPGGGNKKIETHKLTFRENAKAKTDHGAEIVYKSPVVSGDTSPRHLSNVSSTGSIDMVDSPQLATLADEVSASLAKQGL

[3] = molecular target: T1, SV2A (Homo sapiens, UniProt Q7L0J3); details: AD middle frontal cortex; ref 34 Mikkelsen et al.; cited from earlier work
T1 sequence (Q7L0J3 whole entry): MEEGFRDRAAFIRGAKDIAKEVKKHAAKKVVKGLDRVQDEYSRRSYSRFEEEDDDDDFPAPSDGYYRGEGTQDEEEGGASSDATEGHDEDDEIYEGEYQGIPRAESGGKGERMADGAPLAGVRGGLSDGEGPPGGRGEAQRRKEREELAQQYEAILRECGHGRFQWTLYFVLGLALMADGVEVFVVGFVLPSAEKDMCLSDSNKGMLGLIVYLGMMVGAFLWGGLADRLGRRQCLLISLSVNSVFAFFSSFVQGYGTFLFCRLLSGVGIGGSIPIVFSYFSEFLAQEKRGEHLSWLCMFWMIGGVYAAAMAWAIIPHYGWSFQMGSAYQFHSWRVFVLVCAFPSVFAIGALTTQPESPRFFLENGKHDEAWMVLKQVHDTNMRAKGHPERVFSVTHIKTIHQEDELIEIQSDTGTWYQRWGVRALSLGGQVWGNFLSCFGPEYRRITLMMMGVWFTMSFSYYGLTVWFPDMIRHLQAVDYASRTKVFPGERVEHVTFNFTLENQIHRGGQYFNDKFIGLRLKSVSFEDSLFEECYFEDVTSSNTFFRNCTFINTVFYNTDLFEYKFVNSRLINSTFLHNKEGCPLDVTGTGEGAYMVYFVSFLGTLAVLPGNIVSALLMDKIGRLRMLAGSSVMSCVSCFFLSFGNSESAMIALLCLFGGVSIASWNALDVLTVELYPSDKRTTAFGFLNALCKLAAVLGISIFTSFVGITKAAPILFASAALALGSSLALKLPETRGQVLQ

[4] = molecular target: T1, SV2A; details: frontal cortex (middle frontal gyrus) autoradiography; ref 24 Metaxas et al.; cited from earlier work
[5] = test system: p-tau species; assay: ^3H-UCB-J vs MK6240 competition binding in P1 fractions; set-up: species or system Human; details: 100 μM; CN and AD P1 fraction; 5 nM ^3H-UCB-J
How it was run: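 Pooled frontal cortex P1 fractions (0.05 mg protein) from one control and one AD pool. These were incubated 2 h at room temperature with 5 nM ³H-UCB-J plus increasing unlabeled competitor (10⁻¹⁴ to 10⁻⁴) in Tris-HCl pH 7.4 binding buffer. Samples were filtered and counted by scintillation. Binding was expressed as % of total; IC₅₀ came from non-linear competitive-binding regression.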

[6] = molecular target: T1, SV2A; type: binding; details: 1 mM levetiracetam; 5 nM ^3H-UCB-J; CN frontal cortex P2 (Figure S2)

Fc1ccc(-c2ccc3c(c2)[nH]c2ccncc23)cn1 [AV-1451]
reduction in ^3H-UCB-J binding compared to unblocked AD P1 fractions [1]: ≈ 22%

Cc1cnccc1CN1C[C@@H](c2cc(F)c(F)c(F)c2)CC1=O [UCB-J]
displacement of ^3H-MK6240 binding [2]: no displacement
reduction in UCB-J binding in AD compared to CN [3]: 19%
difference in UCB-J binding between AD and CN cases [4]: no difference

Nc1c(F)ccc2cnc(-n3ccc4ccncc43)cc12 [MK6240]
displacement of ^3H-UCB-J binding [5]: ≈ 38%
reduction in ^3H-UCB-J binding compared to unblocked AD P1 fractions [1]: ≈ 22%

CC[C@@H](C(N)=O)N1CCCC1=O [Levetiracetam]
displacement of ^3H-UCB-J binding compared with 1 μM UCB-J [6]: same displacement
